{
  "source": "paper PMC12667952",
  "about": "(bioRxiv, 2025)",
  "key": {"CCI mice": {"test_system": "CCI mice", "assay": "Cold allodynia", "type": "in vivo, mouse", "details": "control compound gabapentin 100 mg/kg, by 2-hour time point", "how_it_was_run": "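CCI mice tested 14 days after surgery. […] Acetone-evoked cold allodynia scored before surgery, at t = 0 before dosing, and at 0.5, 1, 1.5, 2, 4 and 6 h. Expressed as % of maximal possible responses. Two-way ANOVA with Dunnett's test versus vehicle.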"}, "hGlyT2^W215F [1]": {"target": "T1, hGlyT2^W215F (Homo sapiens, UniProt Q9Y345, W215F)", "T1 sequence (Q9Y345 1-797 W215F)": "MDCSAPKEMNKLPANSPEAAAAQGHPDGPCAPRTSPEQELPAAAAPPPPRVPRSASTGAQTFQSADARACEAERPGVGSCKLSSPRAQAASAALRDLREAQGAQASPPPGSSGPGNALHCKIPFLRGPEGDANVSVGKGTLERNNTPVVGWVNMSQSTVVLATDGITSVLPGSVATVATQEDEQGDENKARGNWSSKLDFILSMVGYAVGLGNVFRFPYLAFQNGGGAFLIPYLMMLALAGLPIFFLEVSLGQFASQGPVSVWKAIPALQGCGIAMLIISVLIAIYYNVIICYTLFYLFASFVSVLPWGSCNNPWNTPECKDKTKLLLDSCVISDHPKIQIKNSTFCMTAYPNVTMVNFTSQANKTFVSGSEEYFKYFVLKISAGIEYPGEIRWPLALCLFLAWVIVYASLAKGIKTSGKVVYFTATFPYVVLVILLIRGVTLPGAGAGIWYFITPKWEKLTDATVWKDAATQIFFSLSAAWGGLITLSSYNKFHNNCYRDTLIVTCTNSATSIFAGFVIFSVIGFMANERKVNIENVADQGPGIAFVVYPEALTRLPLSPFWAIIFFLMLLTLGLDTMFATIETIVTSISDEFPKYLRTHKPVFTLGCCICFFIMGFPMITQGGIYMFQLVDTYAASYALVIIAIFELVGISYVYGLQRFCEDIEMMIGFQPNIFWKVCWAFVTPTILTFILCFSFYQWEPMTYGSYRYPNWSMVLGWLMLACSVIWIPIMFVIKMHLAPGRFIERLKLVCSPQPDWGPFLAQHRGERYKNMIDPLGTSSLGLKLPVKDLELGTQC", "type": "cell-based"}, "mice [2]": {"test_system": "mice", "details": "50 mg/kg; cited from earlier work"}, "hGlyT2^W215F [3]": {"target": "T1, hGlyT2^W215F", "assay": "Reversibility", "type": "cell-based"}, "mice [4]": {"test_system": "mice", "details": "50 mg/kg; cited from earlier work", "remark": "listed apart in the source"}, "hGlyT2^D633E [5]": {"target": "T2, hGlyT2^D633E (Homo sapiens, UniProt Q9Y345, D633E)", "T2 sequence (Q9Y345 1-797 D633E)": "T1 sequence (Q9Y345 1-797 W215F) with F215W, D633E", "assay": "Reversibility", "type": "cell-based"}, "hGlyT2^WT [6]": {"target": "T3, hGlyT2^WT (Homo sapiens, UniProt Q9Y345)", "T3 sequence (Q9Y345 1-797)": "T1 sequence (Q9Y345 1-797 W215F) with F215W", "type": "cell-based"}, "hGlyT2^WT [7]": {"target": "T3, hGlyT2^WT", "assay": "Sodium dependence of inhibition of glycine transport currents", "type": "cell-based", "details": "IC50 at 100 mM Na+, 100 mM Na+, 300 μM glycine"}, "hGlyT2^WT [8]": {"target": "T3, hGlyT2^WT", "assay": "Reversibility", "type": "cell-based", "how_it_was_run": "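Xenopus oocytes injected with 20 ng hGlyT2 WT cRNA and held 3–6 days at 18 °C. Glycine currents recorded by two-electrode voltage clamp at −60 mV. Test compound applied at a single concentration (10 μM maximum), then washed out. Recovery of 30 µM glycine-evoked currents followed to 30 min, normalised to pre-inhibitor current. n ≥ 5 from at least two frogs.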"}, "hGlyT2^D633E [9]": {"target": "T2, hGlyT2^D633E", "type": "cell-based"}, "[10]": {"details": "cited from earlier work"}, "C57BL/6J mice": {"test_system": "C57BL/6J mice", "assay": "Conditioned place preference", "type": "in vivo, mouse", "details": "10 mg/kg, i.p., positive control"}, "GlyT2": {"test_system": "GlyT2", "details": "read-out: IC50 for GlyT2; cited from earlier work"}},
  "note": "Substitutions are numbered along the chain they refer to. Where two headings read alike, the source gives them in different places.",
  "data": [
    {"smiles": "NCC1(CC(=O)O)CCCCC1", "note": "[Gabapentin, reference compound]", "values": [
      {"measurement": "Peak reduction of response rate to acetone stimulus", "setting": "CCI mice", "result": 75, "unit": "%"}
    ]},
    {"smiles": "COc1cc(C(=O)NCC2(N(C)C)CCCC2)cc(OC)c1OCc1ccccc1", "note": "[ORG25543, 4-(benzyloxy)-N-{[1-(dimethylamino)cyclopentyl]methyl}-3,5-dimethoxybenzamide, reference compound]", "values": [
      {"measurement": "Decrease in potency of inhibition, W215F versus WT", "setting": "hGlyT2^W215F [1]", "result": "~three-fold"},
      {"measurement": "Side effects coinciding with analgesic dose", "setting": "mice [2]", "result": "near-complete loss of rotarod performance, seizures and in one case, lethality"},
      {"measurement": "Washout of inhibitor from hGlyT2^W215F", "setting": "hGlyT2^W215F [3]", "result": "significantly increased the rate of ORG25543 washout"},
      {"measurement": "Mechanical allodynia", "setting": "mice [4]", "result": "reversed mechanical allodynia"},
      {"measurement": "Washout of inhibitor from hGlyT2^D633E", "setting": "hGlyT2^D633E [5]", "result": "recovery from ORG25543 within five minutes"},
      {"measurement": "IC50", "setting": "hGlyT2^WT [6]", "result": 11.4, "unit": "nM"},
      {"measurement": "IC50", "setting": "hGlyT2^WT [7]", "result": 17.6, "unit": "nM"},
      {"measurement": "Glycine currents restored, of pre-inhibitor levels", "setting": "hGlyT2^WT [8]; after 30 minutes washout", "result": 12.5, "unit": "%"},
      {"measurement": "Reversibility of inhibition (recovery of glycine-induced currents)", "setting": "hGlyT2^WT [8]; washout, hGlyT2^WT", "result": "minimal restoration of glycine-induced currents 30-minutes post-ORG25543"},
      {"measurement": "Reduction in potency of inhibition, D633E versus WT", "setting": "hGlyT2^D633E [9]", "result": "~ 14 fold"},
      {"measurement": "Effects on inflammatory and acute nociceptive pain thresholds", "setting": "[10]", "result": "no effects"}
    ]},
    {"smiles": "CN1CC[C@]23c4c5ccc(O)c4O[C@H]2[C@@H](O)C=C[C@H]3[C@H]1C5", "note": "[morphine, reference compound]", "values": [
      {"measurement": "Preference for the paired chamber", "setting": "C57BL/6J mice", "result": "significant increase in preference for the paired chamber"}
    ]},
    {"smiles": "CCCCCCCC/C=C\\CCCCCCCC(=O)N[C@H](CCCCN)C(=O)O", "note": "[oleoyl-D-lysine]", "values": [
      {"measurement": "Effects on inflammatory and acute nociceptive pain thresholds", "setting": "[10]", "result": "no effects"}
    ]},
    {"smiles": "CCCCOc1c(OC)cc(C(=O)NCC2(N(C)C)CCOCC2)cc1OC", "note": "[opiranserin]", "values": [
      {"measurement": "IC50", "setting": "GlyT2", "result": 860, "unit": "nM"}
    ]}
  ]
}
